Laboratory results published in ChEMBL document CHEMBL3875225, “Design, synthesis and biological evaluation of 7-(aryl)-2,3-dihydro-[1,4]dioxino[2,3-g]quinoline derivatives as potential Hsp90 inhibitors and anticancer agents” (Bioorg Med Chem, 2017).
Active and inactive are the calls of the source. No cut-off for these calls is given here.

Tests used:
[1] = Antiproliferative activity against human MCF7 cells after 48 hrs by MTT assay; type: functional, cell-based; conditions: for IC50: Homo sapiens, MCF7, 48 h
How it was run: (§1)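 5000 cells seeded per well in RPMI complete medium; next day medium replaced with medium containing a range of compound concentrations, with a no-drug control and 17-AAG as reference. After 48 h at 37 °C, 5% CO2, MTT (4 mg/mL solution) added for 3 h. Formazan dissolved in DMSO, absorbance read at 540 nm. Triplicate determinations; mean SD from dose-response curves of three independent experiments.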

[2] = Antiproliferative activity against human A549 cells after 48 hrs by MTT assay; type: functional, cell-based; conditions: for IC50: Homo sapiens, A549, 48 h; how it was run: as §1
[3] = Antiproliferative activity against human DU145 cells after 48 hrs by MTT assay; type: functional, cell-based, DU-145; conditions: for IC50: Homo sapiens, DU-145, 48 h; how it was run: as §1
[4] = Effect on beta-tubulin protein expression in human MCF7 cells at 50 uM after 24 hrs by Western blot method; type: cell-based; conditions: mcf7, 24 h
How it was run: (§2)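 MCF-7 cells seeded at 10⁶ per 25 cm² flask and treated 24 h with 50 µM compound; DMSO vehicle control, 0.5 μM 17-AAG reference. Lysis in Tris-HCl pH 7.4 buffer with protease/phosphatase inhibitors. 50 µg protein resolved on 10% SDS-PAGE, transferred to PVDF, blocked 2 h in 5% skim milk/TBST at 4 °C. Probed 2 h with rabbit anti-Her-2 and anti-Hsp-70 (1:3000); β-tubulin also blotted.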

[5] = target: T1, Heat shock protein HSP90 (Homo sapiens) (UniProt P07900+P08238); test: Inhibition of HSP90 in human MCF7 cells assessed as induction of HSP70 protein expression at 50 uM after 24 hrs by Western blot method relative to control; type: cell-based; how it was run: as §2
[6] = target: T1, Heat shock protein HSP90 (Homo sapiens); test: Inhibition of HSP90 in human MCF7 cells assessed as decrease in Her2 protein expression at 50 uM after 24 hrs by Western blot method relative to control; type: cell-based; how it was run: as §2

Row | inhibition [5] | inhibition [6] | Structure (SMILES) | IC50 [1] | IC50 [2] | IC50 [3] | Activity [1] | Activity [2] | Activity [3] | Activity [4]
1 |  |  | O=C(O)c1cc(-c2ccc(O)cc2)nc2cc3c(cc12)OCCO3 | > 100 µM | > 100 µM | > 100 µM |  |  |  | 
2 |  |  | COc1cc(-c2cc(C(=O)O)c3cc4c(cc3n2)OCCO4)cc(OC)c1OC | > 100 µM | > 100 µM | > 100 µM |  |  |  | 
3 |  |  | Oc1ccc(/C=N/c2ccc3c(c2)OCCO3)cc1 |  |  |  | >100 µM | >100 µM | >100 µM | 
4 |  |  | COc1ccc(/C=N/c2ccc3c(c2)OCCO3)cc1OC |  |  |  | >100 µM | >100 µM | >100 µM | 
5 | Active | > 50% | COc1ccc(-c2cc(CO)c3cc4c(cc3n2)OCCO4)cc1OC | 6.7 µM | 82.1 µM | 11.5 µM |  |  |  | Non-Toxic
6 |  |  | Cc1ccc(-c2cc(C(=O)O)c3cc4c(cc3n2)OCCO4)cc1 | > 100 µM | > 100 µM | > 100 µM |  |  |  | 
7 |  |  | COc1cc(/C=N/c2ccc3c(c2)OCCO3)ccc1O |  |  |  | >100 µM | >100 µM | >100 µM | 
8 |  |  | CC(=O)Nc1ccc(-c2cc(C(=O)O)c3cc4c(cc3n2)OCCO4)cc1 | > 100 µM | > 100 µM | > 100 µM |  |  |  | 
9 |  |  | COc1ccc(-c2cc(C(=O)O)c3cc4c(cc3n2)OCCO4)cc1O | > 100 µM | > 100 µM | > 100 µM |  |  |  | 
10 | Active | > 50% | COc1cc(-c2cc(CO)c3cc4c(cc3n2)OCCO4)ccc1O | 25.7 µM | 87.8 µM | 86.8 µM |  |  |  | Non-Toxic
11 | Active | > 50% | OCc1cc(-c2ccccc2)nc2cc3c(cc12)OCCO3 | 22.7 µM | > 100 µM | 86.1 µM |  |  |  | Non-Toxic
12 | Active | > 50% | COc1ccc(-c2cc(CO)c3cc4c(cc3n2)OCCO4)cc1 | 24 µM | > 100 µM | 21.4 µM |  |  |  | Non-Toxic
13 |  |  | COc1ccc(-c2cc(C(=O)O)c3cc4c(cc3n2)OCCO4)cc1 | > 100 µM | > 100 µM | > 100 µM |  |  |  | 
14 | Active | > 50% | COc1ccc(-c2cc(CO)c3cc4c(cc3n2)OCCO4)cc1O | 40 µM | 94.2 µM | 89.7 µM |  |  |  | Non-Toxic
15 |  |  | O=C(O)c1cc(-c2ccccc2)nc2cc3c(cc12)OCCO3 | > 100 µM | > 100 µM | > 100 µM |  |  |  | 
16 |  |  | COc1cc(/C=N/c2ccc3c(c2)OCCO3)cc(OC)c1OC |  |  |  | >100 µM | >100 µM | >100 µM | 
17 |  |  | COc1ccc(-c2cc(C(=O)O)c3cc4c(cc3n2)OCCO4)cc1OC | > 100 µM | > 100 µM | > 100 µM |  |  |  | 
18 |  |  | COc1cc(-c2cc(C(=O)O)c3cc4c(cc3n2)OCCO4)ccc1O | > 100 µM | > 100 µM | > 100 µM |  |  |  | 
19 | Active | > 50% | COc1cc(-c2cc(CO)c3cc4c(cc3n2)OCCO4)cc(OC)c1OC | 4.53 µM | 46.9 µM | 64.2 µM |  |  |  | Non-Toxic
20 |  |  | O=C(O)c1cc(-c2cccc(O)c2)nc2cc3c(cc12)OCCO3 | > 100 µM | > 100 µM | > 100 µM |  |  |  | 
21 |  |  | C=CCNC1=C2C[C@@H](C)C[C@H](OC)[C@H](O)[C@@H](C)/C=C(\C)[C@H](OC(N)=O)[C@@H](OC)/C=C\C=C(/C)C(=O)NC(=CC1=O)C2=O [TANESPIMYCIN] | 0.192 µM | 0.286 µM | 0.282 µM |  |  |  | 
